Data taken from ChEMBL document CHEMBL1123308 (J Med Chem, 1986).
pEC50: −log10 of the molar value. The source made the active and inactive calls. The calls are words filed in the database; no cut-off is given here.

Key:
[1] = tested on: L1210; assay: Compound was evaluated for drug concentration for 50% inhibition of actively growing L1210 cells in culture for the inhibition of incorporation of [3H]uridine in the RNA; type: functional; conditions: Mus musculus, read-out: ED50 (the source's name)
In short: (§1)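 Actively growing L1210 leukemia cells in culture; incorporation of [3H]thymidine into DNA or [3H]uridine into RNA measured. ED50 is the drug concentration giving 50% inhibition of incorporation. Drugs dissolved in Me2SO first, then diluted to 1% Me2SO final.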

[2] = tested on: Mus musculus; assay: Compound was evaluated for antitumor efficacy at optimum dose in mice against P388 leukemic cells at 7.5 mg/Kg day 1 (intraperitoneal); type: functional
In short: (§2)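 Mouse survival screens were run by NCI protocols, with intraperitoneal dosing on the schedule given. Efficacy is % T/C, the average survival time of treated mice divided by that of control mice, at the optimal dose.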

[3] = tested on: Mus musculus; assay: Compound was evaluated for antitumor efficacy at optimum dose in mice against P388 leukemic cells at 8 mg/Kg on q4d 5,9,13 days (intraperitoneal); type: functional; in short: as §2
[4] = tested on: Mus musculus; assay: Compound was evaluated for antitumor efficacy at optimum dose in mice aagainst B16 melanoma cells at 7.5 mg/Kgon day 1 (intraperitoneal); type: functional; in short: as §2
[5] = tested on: L1210; assay: Compound was evaluated for drug concentration for 50% inhibition of actively growing L1210 cells in culture for the inhibition of incorporation of [3H]thymidine in the DNA; type: functional; conditions: Mus musculus, read-out: ED50 (the source's name); in short: as §1
[6] = Stabilization of helical DNA toward thermal denaturation (delta Tm) was determined; type: ADME
In short: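 Calf thymus DNA thermal denaturation. Drug at 5.2 × 10^-6 M and DNA (P) at 5.2 × 10^-5 M in 0.01 M phosphate buffer, pH 7, with 10^-5 M EDTA and 5% Me2SO. ΔTm = Tm of DNA-drug complex minus Tm of DNA alone. Values ≤1 are taken as insignificant binding.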

[7] = tested on: Mus musculus; assay: Compound was evaluated for antitumor efficacy at optimum dose in mice against B16 melanoma cells at 10 mg/Kg on q4d 1,5,9 days (intravenous)
[8] = Partition coefficient was determined in octanol-phosphate at pH 6.5; type: physicochemical; conditions: octanol/phosphate buffer
In short: (§3)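 Octanol/buffer partitioning used phosphate buffer at pH 7.4, 6.5 or 6.0 and citrate buffer at pH 4.0. Phases were separated by centrifugation at 2000 rpm for 5 min. Concentration in one phase was read by UV absorbance at 235.5 nm in 1-cm cells, and the other phase was obtained by difference. Determinations were in duplicate at 2 or 3 octanol-buffer ratios (1:10 to 1:50). Log P = log(organic/aqueous concentration).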

[9] = Partition coefficient was determined in octanol-phosphate at pH 6.0; type: physicochemical; conditions: octanol/phosphate buffer; in short: as §3
[10] = Partition coefficient was determined in octanol-phosphate at pH 7.4; type: physicochemical; conditions: octanol/phosphate buffer; in short: as §3
[11] = Partition coefficient was determined in octanol-citrate at pH 4.0; conditions: octanol/citrate buffer
[12] = tested on: Mus musculus; assay: Compound was evaluated for antitumor efficacy at optimum dose in mice against P388 leukemic cells at 1.25 mg/Kg day 1 (intraperitoneal); type: functional; in short: as §2
[13] = tested on: L1210; assay: Compound was evaluated for drug concentration for 50% inhibition of actively growing L1210 cells in culture for the inhibition of incorporation of [3H]thymidine in the DNA(isomeric ratio A/B/C = 2:91:7); type: functional; conditions: Mus musculus, read-out: ED50 (the source's name)
In short: (§4)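 Actively growing L1210 cells in culture. Drug was dissolved in Me2SO and diluted to 1% Me2SO final. The read-out is [3H]thymidine incorporation into DNA or [3H]uridine incorporation into RNA. ED50 is the drug concentration giving 50% inhibition of incorporation.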

[14] = Stabilization of helical DNA toward thermal denaturation (delta Tm) was determined (isomeric ratio A/B/C = 7:0:92); type: ADME
[15] = tested on: L1210; assay: Compound was evaluated for drug concentration for 50% inhibition of actively growing L1210 cells in culture for the inhibition of incorporation of [3H]uridine in the RNA(isomeric ratio A/B/C = 7:0:92); type: functional; conditions: Mus musculus, read-out: ED50 (the source's name); in short: as §4
[16] = tested on: L1210; assay: Compound was evaluated for drug concentration for 50% inhibition of actively growing L1210 cells in culture for the inhibition of incorporation of [3H]thymidine in the DNA(isomeric ratio A/B/C = 28:69:0); type: functional; conditions: Mus musculus, read-out: ED50 (the source's name); in short: as §4
[17] = tested on: Mus musculus; assay: Compound was evaluated for antitumor efficacy at optimum dose in mice against P388 leukemic cells at 2 mg/kg q4d 5,9,13 days (intraperitoneal); type: functional; in short: as §2
[18] = tested on: Mus musculus; assay: Compound was evaluated for antitumor efficacy at optimum dose in mice aagainst B16 melanoma cells at 0.0625 mg/Kg day 1 (intraperitoneal); type: functional; conditions: in the assay text read “0.625 mg/Kg” for “0.0625 mg/Kg”; in short: as §2
[19] = tested on: L1210; assay: Compound was evaluated for drug concentration for 50% inhibition of actively growing L1210 cells in culture for the inhibition of incorporation of [3H]uridine in the RNA(isomeric ratio A/B/C = 2:91:7); type: functional; conditions: Mus musculus, read-out: ED50 (the source's name); in short: as §4
[20] = tested on: L1210; assay: Compound was evaluated for drug concentration for 50% inhibition of actively growing L1210 cells in culture for the inhibition of incorporation of [3H]thymidine in the DNA(isomeric ratio A/B/C = 7:0:92); type: functional; conditions: Mus musculus, read-out: ED50 (the source's name); in short: as §4
[21] = Stabilization of helical DNA toward thermal denaturation (delta Tm) was determined (isomeric ratio A/B/C = 28:69:0); type: ADME
[22] = tested on: Nucleic Acid; assay: Stabilization of helical DNA toward thermal denaturation (delta Tm) was determined (isomeric ratio A/B/C = 2:91:7); type: nucleic-acid assay
In short: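 Thermal denaturation of calf thymus DNA (5.2 × 10^-5 M P) with drug at 5.2 × 10^-6 M. Buffer was 0.01 M phosphate pH 7 with 10^-5 M EDTA and 5% Me2SO. ΔTm = Tm of the DNA-drug complex minus Tm of DNA alone. Values ≤1 are taken as insignificant binding.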

[23] = tested on: Mus musculus; assay: Compound was evaluated for antitumor efficacy at optimum dose in mice against B16 melanoma cells at 2.5 mg/kg on q4d 1,5,9 days (intravenous)
[24] = tested on: L1210; assay: Compound was evaluated for drug concentration for 50% inhibition of actively growing L1210 cells in culture for the inhibition of incorporation of [3H]uridine in the RNA(isomeric ratio A/B/C = 28:69:0); type: functional; conditions: Mus musculus, read-out: ED50 (the source's name); in short: as §4
[25] = tested on: L1210; assay: Compound was evaluated for drug concentration for 50% inhibition of actively growing L1210 cells in culture for the inhibition of incorporation of [3H]uridine in the RNA(isomeric ratio A/B = 76:12); type: functional; conditions: Mus musculus, read-out: ED50 (the source's name); in short: as §4
[26] = tested on: L1210; assay: Compound was evaluated for drug concentration for 50% inhibition of actively growing L1210 cells in culture for the inhibition of incorporation of [3H]thymidine in the DNA(isomeric ratio A/B = 4:91); type: functional; conditions: Mus musculus, read-out: ED50 (the source's name); in short: as §4
[27] = tested on: L1210; assay: Compound was evaluated for drug concentration for 50% inhibition of actively growing L1210 cells in culture for the inhibition of incorporation of [3H]uridine in the RNAisomeric ratio A/B = 4:91); type: functional; conditions: Mus musculus, read-out: ED50 (the source's name); in short: as §4
[28] = Stabilization of helical DNA toward thermal denaturation (delta Tm) was determined (isomeric ratio A/B = 4:91); type: ADME
[29] = Stabilization of helical DNA toward thermal denaturation (delta Tm) was determined (isomeric ratio A/B = 76:12); type: ADME
[30] = tested on: L1210; assay: Compound was evaluated for drug concentration for 50% inhibition of actively growing L1210 cells in culture for the inhibition of incorporation of [3H]thymidine in the DNA(isomeric ratio A/B = 76:12); type: functional; conditions: Mus musculus, read-out: ED50 (the source's name); in short: as §4
[31] = tested on: Mus musculus; assay: Compound was evaluated for antitumor efficacy at optimum dose in mice against B16 melanoma cells at 0.0063 mg/Kg dose on day 1 (intraperitoneal); type: functional
[32] = tested on: Mus musculus; assay: Compound was evaluated for antitumor efficacy at optimum dose in mice against B16 melanoma cells at q4d 5,9,13 days (intraperitoneal); Inactive; type: functional, organism-based

## COc1cccc2c1C(=O)c1c(O)c3c(c(O)c1C2=O)C[C@@](O)(C(=O)CO)C[C@@H]3O[C@H]1C[C@H](N)[C@H](O)[C@H](C)O1 [DOXORUBICIN]
[1]
  pEC50: 6.24
[2]
  T/C: 252%
[3]
  T/C: 160%
[4]
  T/C: 192%
[5]
  pEC50: 5.80
[6]
  Delta Tm: 12.8
[7]
  T/C: 206%

## COc1cccc2c1C(=O)c1c(O)c3c(c(O)c1C2=O)C[C@@](O)(C(=O)CO)C[C@@H]3OC1CC(N2CCOCC2)C(O)C(C)O1 (some centres undefined)
[8]
  logD: 1.42
[9]
  logD: 0.96
[10]
  logD: 1.73
[11]
  logD: -1.1

## COc1cccc2c1C(=O)c1c(O)c3c(c(O)c1C2=O)C[C@@](O)(C(=O)CO)C[C@@H]3OC1CC2C(OC3COCC(C#N)N32)C(C)O1 (some centres undefined)
[8]
  logD: 2.29
[12]
  T/C: 150%
[13]
  pEC50: 5.85
[14]
  Delta Tm: 2.6
[15]
  pEC50: 5.70
[9]
  logD: 2.4
[16]
  pEC50: 6.26
[17]
  T/C: 135%
[18]
  T/C: >=153%
[19]
  pEC50: 6.10
[20]
  pEC50: 4.60
[21]
  Delta Tm: 12.8
[22]
  ΔTm: 12.2
[10]
  logD: 2.41
[23]
  T/C: 141%
[11]
  logD: 2.24
[24]
  pEC50: 6.66

## COc1cccc2c1C(=O)c1c(O)c3c(c(O)c1C2=O)C[C@@](O)(C(C)=O)C[C@@H]3OC1CC2C(OC3COCC(C#N)N32)C(C)O1 (some centres undefined)
[25]
  pEC50: 6.66
[26]
  pEC50: 5.71
[27]
  pEC50: 6.08
[28]
  Delta Tm: 8.3
[29]
  Delta Tm: 5
[30]
  pEC50: 6.38

## COc1cccc2c1C(=O)c1c(O)c3c(c(O)c1C2=O)C[C@@](O)(C(=O)CO)C[C@@H]3OC1CC(N2CCOCC2C#N)C(O)C(C)O1 (some centres undefined)
[1]
  pEC50: 9.28
[5]
  pEC50: 8.52
[6]
  Delta Tm: 8.7
[31]
  T/C: >=138%
[32]
  T/C: inactive
